Test results taken from ChEMBL document CHEMBL3351873, “Synthesis, biological evaluation and molecular docking of novel chalcone-coumarin hybrids as anticancer and antimalarial agents” (Eur J Med Chem, 2014).
Activity calls are given as the source filed them. The rule behind the calls is not given here.

Legend:
[1] = (§1) Cytotoxicity against human HuCCa1 cells assessed as reduction in cell viability after 48 hrs by MTT assay; format: functional, cell-based; settings: HuCC-A1, 48 h
Outline: (§2)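 Adherent cells plated at 10,000–20,000 cells/well and allowed 24 h at 37 °C (5% CO₂) before an equal volume of medium with serially diluted compound was added. Etoposide and/or doxorubicin were positive controls and DMSO the negative control. After a further 48 h, surviving cells were measured by MTT. IC50 is the concentration giving 50% growth inhibition relative to the DMSO control.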

HepG2 [2] = test: Cytotoxicity against human HepG2 cells assessed as reduction in cell viability after 48 hrs by MTT assay; format: functional, cell-based; settings: for IC50: HepG2, 48 h; outline: as §2
A549 = test: Cytotoxicity against human A549 cells assessed as reduction in cell viability after 48 hrs by MTT assay; format: functional, cell-based; settings: for IC50: A549, 48 h; outline: as §2
[3] = (§3) Cytotoxicity against human MOLT3 cells assessed as reduction in cell viability after 48 hrs by XTT assay; format: functional, cell-based; settings: MOLT-3, 48 h
Outline: (§4)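 Suspension cells plated at 10,000–20,000 cells/well and pre-incubated 24 h at 37 °C, 5% CO₂. Serial compound dilutions were added in an equal volume of medium, with etoposide and/or doxorubicin as positive controls and DMSO as negative control, then incubated 48 h more. Viable cells were read by XTT. IC50 is taken as 50% growth inhibition versus the DMSO control.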

Plasmodium falciparum = test: Antimalarial activity against multidrug-resistant Plasmodium falciparum K1 after 24 hrs by [3H]hypoxanthine incorporation assay; format: functional, organism-based
Outline: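 P. falciparum K1 kept in RPMI 1640 with 20 mM HEPES, NaHCO₃, 10% human serum and 3% erythrocytes at 37 °C under 3% CO₂, passaged daily. Early ring-stage parasites (1% parasitemia, 1.5% erythrocytes) were exposed to compound (0.1% DMSO final) for 24 h. [3H]hypoxanthine was then added for a further 24 h. Incorporation was counted by scintillation and expressed as percent parasite growth.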

Vero = test: Cytotoxicity against african green monkey Vero cells assessed as reduction in cell viability after 4 days by green fluorescent protein detection method; format: cell-based; settings: chlorocebus sabaeus, 96 h
Outline: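 GFP-expressing Vero cells (stably transfected with pEGFP-N1) seeded at 3.3 × 10⁴ cells/mL onto compounds prediluted in 0.5% DMSO; 4 days at 37 °C, 5% CO₂. Fluorescence read at ex 485/em 535 nm, day-0 background subtracted. IC50 from dose-response curves over 6 concentrations (3-fold serial dilutions). Ellipticine positive control, 0.5% DMSO negative control.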

HepG2 [4] = test: Ratio of etoposide IC50 to compound IC50 for human HepG2 cells assessed as reduction in cell viability after 48 hrs by MTT assay; format: functional
HuCC-A1 = test: as §1; format: functional, cell-based; outline: as §2
MOLT-3 = test: as §3; format: functional, cell-based; outline: as §4
[5] = Plasmodium falciparum, K1, read-out: IC50

In the case of `COc1cccc(/C=C/C(=O)c2cccc(-n3cc(COc4cc(=O)oc5ccccc45)nn3)c2)c1OC`, the IC50 [1] is reported as 2.36 µM, the IC50 (HepG2 [2]) is reported as 4.26 µM and the IC50 (A549) is reported as 18.1 µM. It also gave an IC50 [3] of 0.53 µM, an IC50 (Plasmodium falciparum; [5]) of 4.73 µM and an IC50 (Vero) of 3.91 µM. For the same compound, the “Ratio IC50” value (HepG2 [4]) was 7.
With `COc1ccc(/C=C/C(=O)c2ccc(-n3cc(COc4ccc5ccc(=O)oc5c4)nn3)cc2)c(OC)c1OC` the Activity (HuCC-A1) was “inactive”, the Activity (HepG2 [2]) was “inactive” and the Activity (A549) was “inactive”. For the same compound, the IC50 [3] was 22.5 µM, the IC50 (Plasmodium falciparum) was “Not Active” and the Activity (Vero) was “Non-toxic”.
Compound `COc1cc([C@@H]2c3cc4c(cc3[C@@H](O[C@@H]3O[C@@H]5CO[C@@H](C)O[C@H]5[C@H](O)[C@H]3O)[C@H]3COC(=O)[C@H]23)OCO4)cc(OC)c1O` [ETOPOSIDE] has an IC50 [3] of 0.051 µM.
`Cc1c2ccncc2c(C)c2c1[nH]c1ccccc12` [ELLIPTECINE] gave an IC50 (Vero) of 1.94 µM.
In the case of `COc1ccc(/C=C/C(=O)c2ccc(-n3cc(COc4cc(=O)oc5ccccc45)nn3)cc2)c(OC)c1OC`, the Activity (HuCC-A1) is reported as “inactive”, the IC50 (HepG2 [2]) is reported as 22.9 µM and the Activity (A549) is reported as “inactive”. The IC50 [3] was 12.3 µM, the IC50 (Plasmodium falciparum; [5]) was 1.6 µM and the Activity (Vero) was “Non-toxic”.
`COc1cccc(/C=C/C(=O)c2cccc(-n3cc(COc4ccc5ccc(=O)oc5c4)nn3)c2)c1OC` gave an IC50 [1] of 11.1 µM, an IC50 (HepG2 [2]) of 15.7 µM and an IC50 (A549) of 31.4 µM. For the same compound, the IC50 [3] was 5.16 µM, the IC50 (Plasmodium falciparum; [5]) was 6.63 µM and the IC50 (Vero) was 35 µM.
In the case of `COc1cccc(/C=C/C(=O)c2ccc(-n3cc(COc4ccc5ccc(=O)oc5c4)nn3)cc2)c1OC`, the IC50 [1] is reported as 4.81 µM, the IC50 (HepG2 [2]) is reported as 8.18 µM and the IC50 (A549) is reported as 7.95 µM. For the same compound, the Activity (MOLT-3) was “inactive”, the IC50 (Plasmodium falciparum) was “Not Active” and the Activity (Vero) was “Non-toxic”.
For `COc1ccc(/C=C/C(=O)c2cccc(-n3cc(COc4cc(=O)oc5ccccc45)nn3)c2)c(OC)c1OC`, the IC50 [1] was 6.13 µM, the Activity (HepG2 [2]) was “inactive” and the Activity (A549) was “inactive”. The IC50 [3] was 1.13 µM, the IC50 (Plasmodium falciparum; [5]) was 7.47 µM and the Activity (Vero) was “Non-toxic”.
In the case of `COc1ccc(/C=C/C(=O)c2cccc(-n3cc(COc4ccc5ccc(=O)oc5c4)nn3)c2)cc1OC`, the IC50 [1] is reported as 33.4 µM, the Activity (HepG2 [2]) is reported as “inactive” and the Activity (A549) is reported as “inactive”. For the same compound, the IC50 [3] was 3.12 µM, the IC50 (Plasmodium falciparum) was “Not Active” and the Activity (Vero) was “Non-toxic”.
In the case of `COc1ccc(/C=C/C(=O)c2cccc(-n3cc(COc4ccc5ccc(=O)oc5c4)nn3)c2)c(OC)c1OC`, the Activity (HuCC-A1) is reported as “inactive”, the Activity (HepG2 [2]) is reported as “inactive” and the Activity (A549) is reported as “inactive”. For the same compound, the IC50 [3] was 3.89 µM, the IC50 (Plasmodium falciparum; [5]) was 13 µM and the Activity (Vero) was “Non-toxic”.
In the case of `C[C@H]1[C@@H](O)O[C@@H]2O[C@@]3(C)CC[C@H]4[C@H](C)CC[C@@H]1[C@@]24OO3` [ARTENIMOL], the IC50 (Plasmodium falciparum; [5]) is reported as 0.0011 µM.
For `COc1cc(/C=C/C(=O)c2ccc(-n3cc(COc4cc(=O)oc5ccccc45)nn3)cc2)cc(OC)c1OC`, the Activity (HuCC-A1) was “inactive”, the Activity (HepG2 [2]) was “inactive” and the Activity (A549) was “inactive”. For the same compound, the IC50 [3] was 6.58 µM, the IC50 (Plasmodium falciparum) was “Not Active” and the Activity (Vero) was “Non-toxic”.
For `COc1cc(/C=C/C(=O)c2ccc(-n3cc(COc4ccc5ccc(=O)oc5c4)nn3)cc2)cc(OC)c1OC`, the Activity (HuCC-A1) was “inactive”, the Activity (HepG2 [2]) was “inactive” and the Activity (A549) was “inactive”. The IC50 [3] was 79.5 µM, the IC50 (Plasmodium falciparum) was “Not Active” and the Activity (Vero) was “Non-toxic”.
With `COc1ccc(/C=C/C(=O)c2cccc(-n3cc(COc4cc(=O)oc5ccccc45)nn3)c2)cc1OC` the IC50 [1] was 38.6 µM, the Activity (HepG2 [2]) was “inactive” and the Activity (A549) was “inactive”. The IC50 [3] was 3.91 µM, the IC50 (Plasmodium falciparum) was “Not Active” and the Activity (Vero) was “Non-toxic”.
Compound `COc1cccc2c1C(=O)c1c(O)c3c(c(O)c1C2=O)C[C@@](O)(C(=O)CO)C[C@@H]3O[C@H]1C[C@H](N)[C@H](O)[C@H](C)O1` [DOXORUBICIN] has an IC50 [1] of 0.83 µM.
